Screening results (PubChem BioAssay)
EP2 modulator: modulators of human EP2 prostaglandin E2 receptor; P43116; EP2-expressing cells, cAMP HTRF FRET, PGE2 co-stimulation; induction, % at 25 µM; 260,000 compounds, 0.83% hits; AID 940;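 active = compounds whose cAMP rise, as percent of the full-agonist control response, exceeds 60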;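 also: rat C6 glioma line stably carrying human EP2 under a CMV promoter; the protocol text gives 20 µM as final concentration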
Target sequence (P43116 whole entry, looked up): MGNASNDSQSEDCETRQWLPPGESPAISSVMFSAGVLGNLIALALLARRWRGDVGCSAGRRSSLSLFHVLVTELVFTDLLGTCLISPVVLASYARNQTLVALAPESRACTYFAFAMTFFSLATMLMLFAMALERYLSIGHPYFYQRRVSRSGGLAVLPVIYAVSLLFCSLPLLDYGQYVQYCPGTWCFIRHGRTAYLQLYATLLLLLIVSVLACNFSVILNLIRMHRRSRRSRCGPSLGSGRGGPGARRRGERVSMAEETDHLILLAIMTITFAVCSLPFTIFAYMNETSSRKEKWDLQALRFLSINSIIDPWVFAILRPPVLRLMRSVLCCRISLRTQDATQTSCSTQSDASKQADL
RBBP9 inhibitor: inhibitors of human serine hydrolase RBBP9. recombinant RBBP9, FP-Rh probe fluorescence polarization. inhibition, % at 7.94 µM. O75884. 220,000 compounds, 0.2% hits. AID 1515;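 active = inhibition above the campaign mean of all tested compounds plus 3 SD, cut at about 14% in these data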
Target sequence (O75884 whole entry, looked up): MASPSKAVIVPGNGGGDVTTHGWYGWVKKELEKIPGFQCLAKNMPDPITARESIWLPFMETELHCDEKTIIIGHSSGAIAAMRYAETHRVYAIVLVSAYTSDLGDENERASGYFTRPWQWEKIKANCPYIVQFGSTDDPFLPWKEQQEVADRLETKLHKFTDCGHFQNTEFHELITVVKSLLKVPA
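System: RBBP9 protein / Buffer or medium: Tris/NaCl buffer pH 8.0 with 0.1% Pluronic / Probe or stimulus: Serine-hydrolase probe FP-Rh, 375 nM pre-mixing / Dosing: 7.94 µM single dose, 0.794% DMSO / Times: enzyme-compound preincubation 30 min, then probe labeling 45 min, 25 °C / Technique: fluorescence polarization (mP), excitation 525 nm, emission 598 nm / Replication: singlicate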
EP2 antag: inhibitors of human EP2 prostaglandin E2 receptor. P43116. C6 glioma cells expressing human EP2, cAMP TR-FRET; cells stimulated with saturating PGE2. inhibition, % at 25 µM. 260,000 compounds, 0.52% hits. AID 1422;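 active = percent inhibition above 40 after rounding to a whole number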;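 also: rat C6 glioma host cells with rolipram phosphodiesterase inhibitor present; the protocol text gives 20 µM as final concentration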
ABCG2 inh: blocks JC-1 efflux by human ABCG2 transporter. Q9UNQ0. IgMXP3 cells, flow cytometry. inhibition, % at 6.6 µM. 190,000 compounds, 0.1% hits. AID 1325;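 active = inhibition above 80%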
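Test system: ABCG2 IgMXP3 and barcoded ABCB1 CCRF-Adr cell mix; Schedule: cells with compound and JC-1, 10 min at 25 °C, rotating, no wash; Technique: flow cytometry of retained JC-1 fluorescence; Measure: % inhibition of efflux relative to nicardipine and DMSO; Controls: nicardipine high and DMSO low controls.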
ABCB1 block: inhibitors of human ABCB1 transporter, ABCG2 counter-screen. AID 1326. P08183. CCRF-Adr cells, JC-1 efflux, flow cytometry. 190,000 compounds, 0.067% hits. inhibition, % at 6.6 µM; in the data active = inhibition above about 40%;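 also: higher value means more JC-1 retained so stronger ABCB1 efflux block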
A number is an active result; 0 = inactive; - = no result shown; ! = a repeat was not active. Shown are actives, neighbours in structure and some others; about 1.5% of the full set was active somewhere.

SMILES | EP2 modulator | RBBP9 inhibitor | EP2 antag | ABCG2 inh | ABCB1 block
Cc1cc(N/N=C/c2ccc(O)cc2O)nc(-n2nc(C)cc2C)n1 | 0 | 0 | 0 | 0 | 0
Cn1c2ccccc2c2cc(C(=O)OCC(=O)N3CC(=O)Nc4ccccc43)sc21 | 0 | 0 | 53 | 0 | 0
CC(C)NCC(O)COCc1ccc(Cl)cc1 (configuration not stated) | 0 | 0 | 0 | 0 | 0
COc1ccc(-c2cc(N3C(=O)Nc4ccccc4N3O)n[nH]2)cc1 | 0 | 0 | 0 | 0 | 0
CCCC(c1nnnn1C1CCCCC1)N(Cc1ccco1)Cc1cc2cc(C)c(C)cc2[nH]c1=O (configuration not stated) | 72 | - | 0 | - | -
CCCC(c1nnnn1C(C)(C)C)N(Cc1ccco1)Cc1cc2cc(C)ccc2[nH]c1=O (configuration not stated) | 66 | - | 0 | - | -
O=C1/C(=C/c2cccc3ccccc23)CCCc2ccccc21 | 61 | 0 | - | 0 | 0
COc1ccc(/C=C/C(=O)NC(=S)NNC(=O)c2cccs2)cc1OC | 0 | 0 | 0 | - | -
COc1ccc(C2(NC(=O)CCn3nc(C)c(C)c3C)CCCC2)cc1 | 0 | - | 0 | - | -
Cc1ccc(-c2nnc(N3CCC(C)CC3)c3ccccc23)cc1C | 0 | 0 | 0 | 0 | 0
COC(=O)[C@@H]1O[C@H](SCCN)[C@@H](O)[C@H](O)[C@H]1O | 0 | - | 50 | - | -
CCCc1cc(=O)[nH]c(SCCOc2ccc(Cl)cc2)n1 | 64 | 0 | 0 | 0 | 0
O=C(N/N=C/c1ccccn1)c1cc(-c2ccc3ccccc3c2)n[nH]1 | 0 | 0 | 51 | 0 | 0
O=C(CSCc1ccccc1)Nc1nnc(C2CCCCC2)s1 | 0 | - | 0 | - | -
Cc1cc(C(=O)CSc2nn3c(=O)c(C(C)(C)C)nnc3s2)c(C)n1-c1ccc(F)cc1 | 0 | 0 | 44 | 0 | 0
Cc1ccc(NC(=O)CSc2nnc3c(C)cc4ccc(C)c(C)c4n23)cc1 | 0 | - | 0 | - | -
Nc1ncnc2c1ncn2C1O[C@H](COP(=O)(O)O)[C@@H](O)[C@H]1O (some centres not stated) | 0 | - | 0 | - | -
Cc1ccc(S(=O)(=O)N=Nc2c(O)[nH]c3ccccc23)cc1C | 0 | 0 | 0 | 0 | 0
CCC(C)(C)NC(=O)C(c1ccc(OC)cc1)N(C(=O)Cn1nnc2ccccc21)C1CC1 (configuration not stated) | 0 | - | 0 | - | -
CCN1CCN(Cc2cc3c(C)nn(-c4ccc(F)cc4)c3[nH]c2=O)CC1 | 0 | - | 0 | - | -
CCCCCc1ccc(-c2ccc(/C=C/C(=O)O)cc2)nc1 | 62 | 0 | 0 | 0 | 0
CCCCNc1nc(-c2ccccc2)cc(C(F)(F)F)c1C(N)=O | 64 | 0 | 0 | 0 | 0
CCc1nc(NC2CCCCC2)c(C#N)c2c1COC(C)(C)C2 | 62 | 0 | 0 | 0 | 0
COc1cc(C)cc2c(-c3c(O)cc(O)c4c3C[C@H](C)N[C@@H]4C)cc(-c3cc(-c4c(O)cc(O)c5c4C[C@H](C)N[C@@H]5C)c4cc(C)cc(OC)c4c3O)c(O)c12 | 0 | - | 41 | - | -
O=C1c2ccc(Oc3cccc([N+](=O)[O-])c3)cc2C(=O)N1c1ccccn1 | 0 | 0 | 0 | 0 | 0
SMILES | EP2 modulator | RBBP9 inhibitor | EP2 antag | ABCG2 inh | ABCB1 block
CCCC(=O)Nc1nnc(SCC(=O)Nc2cccc(C)c2)s1 | 0 | - | 0 | - | -
Cc1c(C(=O)N2CCCCC2)sc(NC(=O)c2ccc(Cl)cc2Cl)c1C#N | 0 | - | 0 | - | -
CCc1cc2ccc(OC)cc2nc1SCC(=O)NCCc1ccc(OC)c(OC)c1 | 74 | - | 0 | - | -
CC(=O)Nc1ccc(S(=O)(=O)N(Cc2ccccc2)c2ccccc2F)cc1 | 64 | 0 | 0 | 0 | 0
CCCCCCCCCCCCCCCC[n+]1ccc(/C=N/O)cc1 | 0 | 40 | 0 | 0 | 0
CN(C)CCC(=O)[C@]1(O)CC[C@@H]2[C@H]3CC=C4C[C@@H](O)CC[C@]4(C)[C@@H]3CC[C@]21C | 0 | - | 65 | - | -
CC(C)NCC(O)c1cc(O)cc(O)c1 (configuration not stated) | 81! | - | 0 | - | -
COC(=O)[C@H](Cc1ccccc1)NC(=O)O[C@H]1C(=O)c2ccc(OC)cc2O[C@@H]1c1ccc2c(c1)OCO2 | 0 | 0 | 51 | 0 | 0
O=C(NC(=S)NNC(=O)c1cc(-c2ccccc2)nc2ccccc12)c1cccnc1 | 0 | - | 0 | - | -
Nc1nc(-c2cccnc2)nn1C(=O)COc1ccccc1 | 0 | 0 | 0 | 0 | 0
CN1CCC(=C2c3ccccc3C(O)c3ccccc32)CC1 (configuration not stated) | 0 | 0 | 0 | - | -
CCOc1cc(/C=N/NC(N)=S)cc(Br)c1OCc1ccccc1C | 63 | 0 | 0 | 0 | 0
CCCC(c1nnnn1C(C)(C)CC)N(Cc1ccco1)Cc1cc2cc(C)c(C)cc2[nH]c1=O (configuration not stated) | 66 | - | 0 | - | -
COc1ccc(-c2ccc(=O)n(CC3CCN(C(=O)C4CCC4)CC3)n2)cc1 | 0 | - | - | - | -
Cc1cc2ccc(OC(=O)c3ccc(N=C(N)N)cc3)cc2oc1=O | 0 | - | 116 | - | -
OC(c1ccccc1)(c1ccc(F)cc1)C(c1ccccc1)N1CCOCC1 (configuration not stated) | 61 | 0 | 0 | 0 | 0
COc1ccc2c(c1)cc(C)c1nn(CCN3CCCCC3)c(=O)n12 | 0 | - | - | - | -
COc1ccc(Cl)cc1NC(=O)C1=C(C)NC(=S)NC1c1ccc(Cl)cc1 (configuration not stated) | 0 | - | 0 | - | -
CC1(C)N=C(N)N=C(N)N1c1cccc(CSc2ccccc2)c1 | 0 | - | 52 | - | -
Nc1ccc2nc(-c3cccs3)[nH]c2c1 | 0 | 0 | 93 | 0 | 0
Nc1ccccc1NC(=O)CN1CCOCC1 | 0 | - | 0 | - | -
CCOc1ccccc1NC(=O)C1CCCN(c2c(C)c(C)nc3ncnn23)C1 (configuration not stated) | 0 | - | 0 | - | -
Cc1ccc(-c2cc(N)c(=O)n(CC(=O)N3CCCCC3C)n2)o1 (configuration not stated) | 0 | - | 0 | - | -
CN(C)S(=O)(=O)c1ccccc1N=C=S | 0 | 16 | 0 | - | -
NCC(O)c1ccc(O)c(O)c1 (configuration not stated) | 66 | - | 0 | - | -
O=C(CCl)Nc1ccccc1Sc1ccccc1 | 64 | 0 | 0 | 0 | 0
N#CSC1CS(=O)(=O)C=C1Cl (configuration not stated) | 0 | - | 133 | - | -
c1cncc(-c2noc(-c3cccc4ccccc34)n2)c1 | 0 | 0 | 0 | 0 | 0
Cc1ccc2nc(N/N=C/c3cccc(C)n3)cc(C)c2c1 | 0 | - | 40 | - | -
Clc1ccc2c(c1)N(CCCN1CCCC13CCCCC3)c1ccccc1S2 | 0 | - | 53 | - | -
